Format in all cases: cell-based
What all share (parameters): scale not given: the % may be the effect or the level left

Data set [1] concerns H4. The data set can be described thus: Induction of alpha-secretase-mediated reduction in amyloid beta secretion in human H4 cells expressing wild type betaAPP695 at 10 uM after 24 hrs […] relative to control. Put shortly:
(§1)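 Serum-starved H4βAPP695wt cells are treated for 24 h with drug in DMSO (0.02% DMSO vehicle control). Total Aβ in conditioned medium is measured by sandwich ELISA with 6E10 capture and 4G8 detection, normalized to lysate protein by BCA. Cytotoxicity is read as total cell protein. Quadruplicate wells in 1-4 independent experiments give the % decrease versus vehicle.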

Data set [2] deals with H4. The data set can be described thus: Induction of alpha-secretase-mediated reduction in amyloid beta secretion in human H4 cells expressing wild type betaAPP695 at 30 uM after 24 hrs […] relative to control. In a few lines:
as §1

Data set [3] relates to H4. The data set can be described thus: Cytotoxicity against human H4 cells expressing wild type betaAPP695 assessed as decrease in cell protein at 10 uM after 24 hrs. The conditions noted are these: h4, 24 h. Put shortly:
as §1

Data set [4] relates to H4. The data set can be described thus: Cytotoxicity against human H4 cells expressing wild type betaAPP695 assessed as decrease in cell protein at 30 uM after 24 hrs. The conditions noted are these: h4, 24 h. Put shortly: as §1

This note sets out measurements from ChEMBL document CHEMBL1165845, “Synthesis and biological evaluation of analogues of a novel inhibitor of beta-amyloid secretion” (J Med Chem, 2010).

`O=C(NCCSCc1cccc(F)c1)c1c(F)cccc1F`: the Activity with H4 [1] is -16.8%; with H4 [2], -15.5%; in the data set on H4 [3] it was 0.1%; in the data set on H4 [4] it was 1.8%.

With `O=C(NCCSCc1cccc(NC(=O)C2CC2)c1)c1c(Cl)cccc1Cl`, the Activity in the data set on H4 [1] was -21.4%; with H4 [2], -2%; with H4 [3], 3%; in the data set on H4 [4], 3.2%.

`O=C(CSCc1c(F)cccc1Cl)NCc1ccccc1Cl`: the Activity with H4 [1] was determined as 47.8%.

Turning to `O=C(NCCS(=O)(=O)Cc1cccc(Cl)c1)c1c(Cl)cccc1Cl`, the Activity in the data set on H4 [1] is 8.9%; with H4 [2], 9.3%; with H4 [3], -2.2%; in the data set with H4 [4], -3.8%.

In the case of `O=C(NCCSCc1ccc(Cl)cc1)c1ccccc1Cl`, the Activity in the data set with H4 [1] was -12%.

In the case of `CN(C)CCNC(=O)c1c(Cl)cccc1Cl`, in the data set on H4 [1], the Activity came to 6.6%.

For the molecule `COc1cc(CSCCNC(=O)c2c(Cl)cccc2Cl)cc(OC)c1`, the Activity in the data set with H4 [1] was 47.9%; in the data set on H4 [2], 80.4%; in the data set with H4 [3], 2%; in the data set on H4 [4], -8.7%.

On to `O=C(NCCCCNC(=O)c1ccccc1Br)c1ccccc1Br`, for which, in the data set with H4 [1], the Activity came to 7.9%.

Turning to `N#Cc1c(Cl)cccc1CSCCNC(=O)c1c(Cl)cccc1Cl`, the Activity came to 48.7% in the data set on H4 [1], 52.3% with H4 [2], 3.5% in the data set on H4 [3] and 1.3% in the data set with H4 [4].

With `O=C(NCCS(=O)(=O)Cc1ccc(F)cc1)c1c(F)cccc1Cl`, in the data set on H4 [1], the Activity was found to be 39.2%.

In the case of `COc1cccc(C[S+]([O-])CCNC(=O)c2c(Cl)cccc2Cl)c1` (centres undefined), the Activity in the data set on H4 [1] is -13.6%; in the data set with H4 [2] it was -15.8%; in the data set with H4 [3] it was 1.6%; in the data set with H4 [4] it was 9.2%.

`N/C(=N\O)c1cccc(CSCCNC(=O)c2c(Cl)cccc2Cl)c1`: the Activity in the data set with H4 [1] was -1.5%; in the data set on H4 [2], 1.6%.

With `O=C(NCCNC(=O)c1c(Cl)cccc1Cl)c1c(Cl)cccc1Cl`, in the data set with H4 [1], the Activity worked out at 7.6%.

For `O=C(NCCOCc1ccccc1)c1ccccc1Cl`, in the data set with H4 [1], the Activity is 10.3%.

`O=C(NCCSCc1cc(O)cc(O)c1)c1c(Cl)cccc1Cl`: the Activity was 3.1% in the data set with H4 [1], 17.2% in the data set on H4 [2], -0.4% with H4 [3] and -0.7% with H4 [4].

Consider `O=C(NCCSCc1cccc(Cl)c1)c1ccccc1Cl`, for which the Activity in the data set on H4 [1] was determined as 4.7%.

Turning to `O=C(NCCOCc1cccc(Cl)c1)c1c(Cl)cccc1Cl`, the Activity in the data set on H4 [1] was 10.5%; in the data set on H4 [2] it was -5.1%; in the data set with H4 [3], -9.9%; in the data set with H4 [4] it was 4.2%.

On to `O=C(NCCNC(=O)c1ccccc1F)c1ccccc1F`, for which the Activity in the data set with H4 [1] came to 0.2%.

As to `O=C(NCc1ccccc1)c1c(F)cccc1Cl`, the Activity in the data set with H4 [1] came to 3.8%.

`N=C(NO)c1cccc(CSCCNC(=O)c2c(Cl)cccc2Cl)c1`: the Activity worked out at 9.2% in the data set with H4 [3] and 5.9% in the data set with H4 [4].

Consider `O=C(NCCSCc1cccc(Br)c1)c1c(Cl)cccc1Cl`, for which the Activity in the data set with H4 [1] is 75%; in the data set with H4 [2], 90.1%; with H4 [3], 12.3%; in the data set on H4 [4], 38.6%.

In the case of `O=C(NCCSCc1cccc(OCCOCCO)c1)c1c(Cl)cccc1Cl`, the Activity with H4 [1] is 17.4%; with H4 [2], 24.3%; in the data set with H4 [3], -7.3%; with H4 [4], 6.1%.

For the molecule `COc1cccc(CSCCNC(=O)c2c(OC)cccc2OC)c1`, the Activity in the data set on H4 [1] was 6.2%; in the data set with H4 [2] it was -0.6%; in the data set on H4 [3] it was 0.5%; with H4 [4], 3.9%.

For `CC(C)(CNC(=O)c1c(Cl)cccc1Cl)SCc1ccc(F)cc1`, in the data set on H4 [1], the Activity came to 37%.

`O=C(NCCSCc1cccc(O)c1O)c1c(Cl)cccc1Cl`: the Activity was -4.3% in the data set with H4 [1], 33.1% with H4 [2], -4.8% with H4 [3] and 14% in the data set with H4 [4].

Regarding `O=Cc1cccc(CSCCNC(=O)c2c(Cl)cccc2Cl)c1`, the Activity was 19.9% with H4 [1], 36.4% in the data set on H4 [2], 1.5% in the data set with H4 [3] and -2.1% with H4 [4].

As to `O=C(NCCSCc1ccc(Cl)cc1Cl)c1ccc(Cl)cc1Cl`, the Activity in the data set with H4 [1] is 39.8%.

As for `O=C(Cc1c(Cl)cccc1Cl)NCCSCc1cccc(Cl)c1`, the Activity with H4 [1] is 6.7%; in the data set on H4 [2], 13.5%; in the data set on H4 [3] it was -1.3%; in the data set with H4 [4] it was -0.7%.

Turning to `COCCCNC(=O)c1c(Cl)cccc1Cl`, in the data set with H4 [1], the Activity is 6.9%.

As for `O=C(NCCSCc1cccc(Cl)c1)c1ccc(F)cc1`, in the data set with H4 [1], the Activity worked out at 6.4%.

For `O=C(NCCSCc1cccc(F)c1)c1c(Cl)cccc1Cl`, the Activity was 10.2% in the data set with H4 [1], 36.1% with H4 [2], 2.6% in the data set with H4 [3] and 3.7% with H4 [4].

On to `O=C(NCCSCc1cccc(Br)c1)c1c(Br)cccc1Br`, for which the Activity in the data set on H4 [1] is 78.6%; with H4 [2], 87.3%; with H4 [3], 9.8%; with H4 [4], 23.9%.

On to `O=C(NCCSCc1cccc(Cl)c1)c1ccccc1`, for which the Activity is 0.3% in the data set on H4 [1], 10.7% in the data set on H4 [2], 2.4% in the data set with H4 [3] and -4.5% in the data set on H4 [4].

On to `COc1cccc(CS(=O)(=O)CCNC(=O)c2c(Cl)cccc2Cl)c1`, for which the Activity with H4 [1] amounted to 5.3%; in the data set on H4 [2], 4.9%; with H4 [3], 1.2%; with H4 [4], 8.9%.

Take `O=C(NCCSCc1cccc(Cl)c1)c1c(Br)cccc1Br`: the Activity in the data set with H4 [1] is 74.2%; in the data set on H4 [2], 83.4%; in the data set with H4 [3] it was 6.7%; in the data set on H4 [4] it was 20.8%.

Turning to `O=C(NCCSCc1ccc(Cl)cc1)c1c(Cl)cccc1Cl`, the Activity in the data set on H4 [1] was 21.8%; with H4 [2] it was 36.5%; with H4 [3] it was -6.4%; with H4 [4] it was 3%.

Take `O=C(NCCSCc1cccc(O)c1)c1c(O)cccc1O`: the Activity was -22.5% in the data set with H4 [1], -25.2% in the data set with H4 [2], 10.5% with H4 [3] and 14.3% with H4 [4].

In the case of `CN(C)CCCNC(=O)c1c(Cl)cccc1Cl`, the Activity in the data set with H4 [1] came to 15.8%.

With `Cc1cccc(C)c1C(=O)NCCSCc1cccc(Cl)c1`, the Activity with H4 [1] is 29.5%; with H4 [2] it was 51.6%; in the data set with H4 [3], 0.9%; in the data set on H4 [4], -9.4%.

As to `CCOC(=O)c1cccc(CSCCNC(=O)c2c(Cl)cccc2Cl)c1`, the Activity turned out to be 3% in the data set with H4 [1], 10.1% in the data set with H4 [2], 5.8% in the data set on H4 [3] and 5.4% in the data set on H4 [4].

For the molecule `O=C(NCCCCNC(=O)c1c(Cl)cccc1Cl)c1c(Cl)cccc1Cl`, the Activity in the data set with H4 [1] was found to be 4%.

With `O=C(NCCSc1ccccc1)c1ccccc1Cl`, the Activity with H4 [1] is -4.4%.

In the case of `Oc1c(Cl)cc(Cl)cc1/C=N/CCSCc1ccccc1Cl`, the Activity in the data set with H4 [1] stood at 5.3%.

Turning to `Nc1cccc(CSCCNC(=O)c2c(Cl)cccc2Cl)c1`, the Activity came to 0.1% in the data set on H4 [1], 17% in the data set on H4 [2], 15.3% with H4 [3] and 13.1% with H4 [4].

As for `COc1ccc(CSCCNC(=O)c2c(Cl)cccc2Cl)cc1`, the Activity amounted to 1.6% with H4 [1], 1.1% in the data set on H4 [2], 6.7% in the data set on H4 [3] and 12.7% in the data set with H4 [4].

For the molecule `Clc1cccc(CSCCNCc2c(Cl)cccc2Cl)c1`, the Activity is 45.2% with H4 [1], 45.6% in the data set on H4 [2], -3.6% in the data set with H4 [3] and 6.6% in the data set with H4 [4].

For `O=C(NCCSCc1ccc(F)cc1)c1c(F)cccc1Cl`, in the data set with H4 [1], the Activity worked out at 27.3%.

For `O=C(NCCSCc1cccc(C(F)(F)F)c1)c1c(Cl)cccc1Cl`, the Activity was found to be 73.9% with H4 [1], 93.4% with H4 [2], 19% in the data set on H4 [3] and 47.8% in the data set on H4 [4].

Turning to `COc1cccc(CSCCNC(=O)c2c(Cl)cccc2OC)c1`, the Activity in the data set with H4 [1] is -2.9%; with H4 [2] it was -4.7%; in the data set on H4 [3], 1.9%; in the data set on H4 [4], 9.3%.

With `N#Cc1cccc(CSCCNC(=O)c2c(Cl)cccc2Cl)c1`, the Activity is 20% in the data set on H4 [1], 38.7% with H4 [2], -4.8% in the data set on H4 [3] and 4.3% with H4 [4].

Take `NC(=O)c1c(Cl)cccc1CSCCNC(=O)c1c(Cl)cccc1Cl`: the Activity in the data set with H4 [1] was 44.7%; with H4 [2] it was 49.7%; in the data set on H4 [3], 2.5%; with H4 [4], -5.6%.

Turning to `O=C(NCCSCc1cccc(Cl)c1)c1c([N+](=O)[O-])cccc1[N+](=O)[O-]`, the Activity in the data set with H4 [1] turned out to be 28.8%; with H4 [2], 52.9%; with H4 [3], 0.1%; in the data set on H4 [4], 17.8%.

With `O=C(NCC[S+]([O-])Cc1cccc(O)c1)c1c(Cl)cccc1Cl` (centres undefined), the Activity in the data set on H4 [1] was -23.7%; in the data set on H4 [2] it was 15.9%; in the data set on H4 [3] it was 2.8%; in the data set with H4 [4], 4.4%.

As for `COc1cccc(OC)c1C(=O)NCCSCc1cccc(Cl)c1`, the Activity with H4 [1] was -13.1%; in the data set with H4 [2], 11.2%; in the data set with H4 [3], 7.1%; in the data set on H4 [4] it was -0.6%.

`O=C(NCCSCc1ccc(Cl)c(Cl)c1)c1ccccc1Cl`: the Activity with H4 [1] was found to be 0.7%.

For the molecule `O=C(NCCSCc1ccc(Cl)c(Cl)c1)c1ccc(Cl)cc1Cl`, in the data set with H4 [1], the Activity was determined as 4.3%.

Turning to `O=C(NCCSCc1ccccc1Cl)c1ccccc1Cl`, the Activity with H4 [1] worked out at 4%.

With `CCN(CC)CCCNC(=O)c1c(Cl)cccc1Cl`, the Activity with H4 [1] is 5.1%.
